One data set addresses hERG (Homo sapiens, UniProt Q12809). The experiment in a line: Inhibition of human ERG-mediated current expressed in CHO cells by patch clamp method. Particulars: CHO cells expressing human ERG. Format: cell-based. Put shortly: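 hERG-transfected CHO cells on automated whole-cell patch clamp at a holding potential of −80 mV; 1 s depolarizing pulse at 0.1 Hz; tail current measured at −40 mV. Sequence: 0.3% DMSO vehicle, three ascending log-interval concentrations up to 30 μM or the solubility limit, then 1 μM E-4031. At least 3 cells per compound; data normalized to vehicle and fitted with the Hill equation.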
(In general: The patch-clamp technique gives a direct electrical read-out from membranes.)

The nature of data set [1]: Volume of distribution in Beagle dog at 5 mg/kg, iv. Format: ADME, organism-based, Canis lupus familiaris. Also noted: dose 5 mg/kg, route intravenous. The note with it: in vivo.
A short description of data set [2]: Clearance in Beagle dog at 5 mg/kg, iv. Also noted: dose 5 mg/kg, route intravenous. Particulars: in vivo. Format: ADME, organism-based, Canis lupus familiaris. Put shortly:
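Plasma levels by protein precipitation with acetonitrile and LC-MS/MS (linear range 5.0–5000 ng/mL); noncompartmental analysis; mean of n = 3.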

Data set [3] can be described thus: Cmax in diet-induced obese rat at 0.3 mg/kg, po administered once daily for 3 weeks. Format: ADME, organism-based. Particulars: in vivo. On the set-up: dose 0.3 mg/kg, route oral.
The test system of data set [4] is Rattus norvegicus. Nature of the data set: Antiobesity activity in diet-induced obese rat assessed as reduction in body weight gain at 3 mg/kg, po qd. Also noted: scale not given: the % may be the effect or the level left. Type of data set: functional. An outline of the steps:
(§1)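 Male DIO rats given 3 mg/kg po once daily for 1 week, with body weight gain followed. At study end, rats were fasted 4 h and challenged with corn oil 5 mL/kg; plasma triglycerides were measured 4 h later and compared with the vehicle group.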

Data set [5] has as its target T1, Sterol O-acyltransferase 2 (Homo sapiens, UniProt O75908).
T1 sequence (O75908 whole entry): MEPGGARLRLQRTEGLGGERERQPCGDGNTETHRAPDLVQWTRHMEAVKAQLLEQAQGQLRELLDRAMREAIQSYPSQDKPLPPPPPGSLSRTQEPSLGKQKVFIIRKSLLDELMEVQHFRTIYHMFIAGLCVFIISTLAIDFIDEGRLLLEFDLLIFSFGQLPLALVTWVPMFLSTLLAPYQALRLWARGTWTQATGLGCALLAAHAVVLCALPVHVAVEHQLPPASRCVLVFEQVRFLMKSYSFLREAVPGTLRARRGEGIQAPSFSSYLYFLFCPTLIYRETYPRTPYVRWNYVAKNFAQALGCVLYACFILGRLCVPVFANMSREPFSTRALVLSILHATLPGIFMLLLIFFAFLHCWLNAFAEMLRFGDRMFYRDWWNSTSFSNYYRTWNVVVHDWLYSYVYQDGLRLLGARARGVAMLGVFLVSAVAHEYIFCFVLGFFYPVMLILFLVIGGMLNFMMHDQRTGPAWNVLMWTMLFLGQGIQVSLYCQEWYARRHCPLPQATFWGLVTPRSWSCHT
The experiment in a line: Inhibition of human ACAT2 expressed in human HepG2 cells after incubated with compound for 15 mins measured after 1 hr using palmitoyl-1-14C-coenzyme A by TLC assay. Type of data set: cell-based. An outline of the steps:
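HepG2 membranes (mixed ACAT1/ACAT2), 2.6 mg/mL stock, diluted to 0.52 mg/mL in Tris pH 7.5 buffer. Preincubated 15 min on ice with compound (0–600 μM solutions in 20% DMSO), then 2.37 μM [1-14C]palmitoyl-CoA solution added. Product extracted and resolved by TLC with phosphoimager read-out.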

Data set [6] deals with Rattus norvegicus. Nature of the data set: Antiobesity activity in diet-induced obese rat assessed as reduction in body weight gain at 3 mg/kg, po administered once daily for 3 weeks. Type of data set: functional. Also noted: scale not given: the % may be the effect or the level left. Put shortly: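 Male DIO rats, 19 weeks old, on high fat diet for 12 weeks, dosed po once daily with Klucel (hydroxypropyl cellulose) suspension for 22 days; 10 rats per group. Body weight followed throughout; daily food intake recorded on days 1–3, 8, 9, 15 and 16, values averaged per group.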

Data set [7] can be described thus: Volume of distribution in Hanover Wistar rat at 5 mg/kg, iv. Format: ADME, organism-based. On the set-up: dose 5 mg/kg, route intravenous. The note with it: in vivo.
The nature of data set [8]: Lipophilicity, log D of the compound. Format: physicochemical. Particulars: octanol/water.
The subject of data set [9] is Rattus norvegicus. The experiment in a line: Antidiabetic activity in diet-induced obese Sprague-Dawley rat assessed as effect on insulin level at 0.3 mg/kg, po administered once daily for 3 weeks measured after 30 mins by OGTT. Format: functional, organism-based. On the set-up: dose 0.3 mg/kg. Put shortly:
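DIO rats (n = 10/group) on high fat diet, dosed po once daily in Klucel suspension for 3 weeks. On day 21 an oral glucose challenge of 2 g/kg was given, and plasma insulin was measured at the 30 min time point.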

The test system of data set [10] is Rattus norvegicus. The experiment in a line: Antidiabetic activity in diet-induced obese Sprague-Dawley rat assessed as insulin-mediated decrease in glucose level at 3 mg/kg, po administered once daily for 3 weeks OGTT. Format: functional, organism-based. Also noted: dose 3 mg/kg. An outline of the steps:
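Male Sprague-Dawley DIO rats (n = 10/group), 550–650 g, reverse light/dark cycle, high fat diet from 7 weeks of age; dosed po once daily in Klucel suspension.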

For the next data set, the target named is Cytochrome P450 3A4 (Homo sapiens, UniProt P08684). Nature of the data set: Inhibition of CYP3A4. Type of data set: ADME.
Data set [11] in a line: Solubility of the compound at mp 217 degC. Format: physicochemical.
Data set [12] in a line: Clearance in Hanover Wistar rat at 5 mg/kg, iv. Format: ADME, organism-based. Also noted: dose 5 mg/kg, route intravenous. The note with it: in vivo. Put shortly:
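Hanover Wistar rats (n = 3) cannulated in jugular and femoral veins, dosed iv 5 mg/kg via jugular vein as a solution in 2% DMA, 15% PEG400, 77% of 28% HPβCD in pH 7 PBS. Femoral-vein blood, EDTA plasma, acetonitrile precipitation, LC-MS/MS, noncompartmental analysis; mean of n = 3.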

The nature of data set [13]: Extrapolated AUC in Beagle dog at 10 mg/kg, po. On the set-up: dose 10 mg/kg, route oral. The note with it: in vivo. Type of data set: ADME, organism-based, Canis lupus familiaris. Put shortly:
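Plasma extracted by acetonitrile precipitation and quantified by LC-MS/MS (5.0–5000 ng/mL); noncompartmental PK; bioavailability relative to 5 mg/kg iv; mean of n = 3.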

A short description of data set [14]: Inhibition of P-glycoprotein.
The target of data set [15] is T2, Diacylglycerol O-acyltransferase 2 (Homo sapiens, UniProt Q96PD7).
T2 sequence (Q96PD7 whole entry): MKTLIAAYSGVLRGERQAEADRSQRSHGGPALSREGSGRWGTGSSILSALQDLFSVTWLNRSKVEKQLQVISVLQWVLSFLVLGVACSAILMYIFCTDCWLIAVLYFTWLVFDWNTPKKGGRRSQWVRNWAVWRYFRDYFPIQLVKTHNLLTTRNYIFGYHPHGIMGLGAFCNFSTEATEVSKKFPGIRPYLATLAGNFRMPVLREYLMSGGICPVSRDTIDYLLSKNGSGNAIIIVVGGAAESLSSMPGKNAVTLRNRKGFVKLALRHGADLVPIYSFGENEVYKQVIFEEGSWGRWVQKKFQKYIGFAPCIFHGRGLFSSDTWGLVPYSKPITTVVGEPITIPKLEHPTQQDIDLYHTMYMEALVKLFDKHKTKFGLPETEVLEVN
Nature of the data set: Inhibition of human DGAT2 expressed in baculovirus infected Sf9 cells using palmitoyl-1-14C-coenzyme A by TLC assay. An outline of the steps:
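DGAT-2 membranes from baculovirus-infected Sf9 cells, diluted to 0.313 mg/mL in 50 mM Tris pH 7.5, 20 mM MgCl2, 0.25 M sucrose. Preincubated 15 min on ice with compound (0–600 μM solutions in 20% DMSO), then DAG and 8.3 μM [14C]palmitoyl-CoA solutions added; 5 min at 37 °C. Lipids extracted with chloroform/methanol, resolved by TLC, phosphoimager read-out.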

Data set [16] concerns Rattus norvegicus. The experiment in a line: Antiobesity activity in diet-induced obese rat assessed as reduction in plasma triglyceride levels at 3 mg/kg, po qd after 4 hrs challenged with corn oil relative to vehicle treated control. Also noted: scale not given: the % may be the effect or the level left. Type of data set: functional. An outline of the steps: as §1

Converted amounts (≈) assume the structure as drawn. The source made the active and inactive calls. The calls are words filed in the database; no cut-off is given here. Where only a bound is given, the exact number is not on record here.

hERG, sequence (Q12809 whole entry): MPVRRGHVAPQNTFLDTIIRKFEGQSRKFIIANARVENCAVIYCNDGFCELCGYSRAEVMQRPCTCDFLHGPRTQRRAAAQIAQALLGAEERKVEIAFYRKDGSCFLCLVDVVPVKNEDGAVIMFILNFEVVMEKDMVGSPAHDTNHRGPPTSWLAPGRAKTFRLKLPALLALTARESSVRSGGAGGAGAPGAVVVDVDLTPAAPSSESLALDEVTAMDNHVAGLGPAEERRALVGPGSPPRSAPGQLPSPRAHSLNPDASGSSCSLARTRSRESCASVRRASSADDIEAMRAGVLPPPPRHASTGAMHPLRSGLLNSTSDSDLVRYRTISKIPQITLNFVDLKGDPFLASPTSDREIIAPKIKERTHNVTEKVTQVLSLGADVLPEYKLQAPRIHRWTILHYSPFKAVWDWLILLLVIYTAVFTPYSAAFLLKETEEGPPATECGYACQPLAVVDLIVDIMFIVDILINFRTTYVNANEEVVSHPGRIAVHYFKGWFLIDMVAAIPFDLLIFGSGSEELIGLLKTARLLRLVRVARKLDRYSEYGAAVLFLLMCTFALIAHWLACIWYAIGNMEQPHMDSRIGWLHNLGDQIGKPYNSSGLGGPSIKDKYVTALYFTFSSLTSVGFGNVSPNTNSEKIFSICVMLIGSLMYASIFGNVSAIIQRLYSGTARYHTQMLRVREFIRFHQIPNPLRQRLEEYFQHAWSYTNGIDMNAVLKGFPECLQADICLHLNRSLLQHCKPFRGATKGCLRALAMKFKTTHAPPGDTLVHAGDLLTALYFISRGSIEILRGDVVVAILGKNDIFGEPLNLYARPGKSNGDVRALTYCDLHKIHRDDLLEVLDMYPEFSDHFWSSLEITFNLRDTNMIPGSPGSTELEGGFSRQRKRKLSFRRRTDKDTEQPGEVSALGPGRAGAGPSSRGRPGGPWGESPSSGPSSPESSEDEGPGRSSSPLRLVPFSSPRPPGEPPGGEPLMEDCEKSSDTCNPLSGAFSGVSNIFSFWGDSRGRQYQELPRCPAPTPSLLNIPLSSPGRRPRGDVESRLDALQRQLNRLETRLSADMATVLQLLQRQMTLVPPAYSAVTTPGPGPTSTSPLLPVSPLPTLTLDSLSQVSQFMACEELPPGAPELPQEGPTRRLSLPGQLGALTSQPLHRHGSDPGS
Cytochrome P450 3A4, sequence (P08684 whole entry): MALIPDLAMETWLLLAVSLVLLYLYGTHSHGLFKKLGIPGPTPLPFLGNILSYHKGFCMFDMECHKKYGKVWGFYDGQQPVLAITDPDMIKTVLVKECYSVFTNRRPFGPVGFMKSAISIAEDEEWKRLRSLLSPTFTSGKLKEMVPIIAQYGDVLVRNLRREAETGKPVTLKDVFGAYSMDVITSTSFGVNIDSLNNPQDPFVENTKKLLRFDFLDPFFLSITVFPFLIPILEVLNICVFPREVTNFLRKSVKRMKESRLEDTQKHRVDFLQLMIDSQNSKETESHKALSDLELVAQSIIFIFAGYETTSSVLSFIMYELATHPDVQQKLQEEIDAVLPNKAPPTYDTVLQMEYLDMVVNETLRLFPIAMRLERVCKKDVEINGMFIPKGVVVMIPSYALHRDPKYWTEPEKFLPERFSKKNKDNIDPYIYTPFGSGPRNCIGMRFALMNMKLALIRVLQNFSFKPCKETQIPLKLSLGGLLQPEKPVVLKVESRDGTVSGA

The term IC20 denotes the concentration at which the effect reaches the 20% level. Usually Vd stands for the apparent volume that relates the amount in the body to the concentration in plasma or blood. As usually defined, the clearance is a measure of how efficiently the substance is removed, as volume per time. By Cmax is commonly meant the peak of the concentration-time curve. The term IC50 denotes the concentration that gives 50% inhibition. The logD is lipophilicity at a set pH, counting ionised and neutral species. In general, solubility refers to the dissolved amount per volume that the medium holds. The AUC is the area under the concentration-time curve, a measure of exposure. Take `O=C(Nc1ccc(C2CCN(C(=O)[C@H]3CC[C@H](C(=O)O)CC3)CC2)cc1)c1nc(-c2ccccc2)oc1C(F)(F)F`: the IC20 on hERG worked out at 30 µM. The Vd turned out to be 0.38 L/kg in [1] and 0.27 L/kg in data set [7]. The clearance in data set [2] worked out at 1.3 mL/min/kg; in data set [12] it was 0.38 mL/min/kg. For the same compound, the highest level in data set [3] (Cmax) was 2000 nM. Moreover, the values for the Activity in the data set on Rattus norvegicus [4], in the data set with Rattus norvegicus [6] and with Rattus norvegicus [16] were 4%, 8% and 85%, respectively. In addition, the concentration for half-maximal inhibition (IC50) was 68.4 µM in data set [5], greater than 50 µM on Cytochrome P450 3A4 and greater than 100 µM in data set [15]. Moreover, the logD in data set [8] stood at 2.34. Besides, the outcome in the data set with Rattus norvegicus [9] was inactive. Besides, in the data set on Rattus norvegicus [10], the outcome was Active. Moreover, in data set [11], the solubility is 15.4 µg/mL (≈ 27 µM). Further, in data set [13], the AUC was 77.9 µM·h. The inhibition entry in data set [14] was “inactive”.

The values above are taken from ChEMBL document CHEMBL1764953, “Discovery of orally active carboxylic acid derivatives of 2-phenyl-5-trifluoromethyloxazole-4-carboxamide as potent diacylglycerol acyltransferase-1 inhibitors for the potential treatment of obesity and diabetes” (J Med Chem, 2011).
